Assays:
[1] = Stability of compound in phosphate buffer at pH 7.4 assessed as compound half life by HPLC-UV assay; assay type: physicochemical
In short: (§1)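 Chemical hydrolysis in 0.02 M HCl buffer pH 1.3 (non-enzymatic simulated gastric fluid) or 0.02 M phosphate buffer pH 7.4, each containing 20% acetonitrile, at 37 °C. Started by adding the 10^-4 M acetonitrile stock. Samples taken over time and analyzed by HPLC-UV at 220 nm. Rate constants are means of triplicates.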

[2] = Stability of compound in non-enzymatic stimulated-gastric fluid at pH 1.3 assessed as half life by HPLC-UV assay; assay type: physicochemical; conditions: non-enzymatic simulated gastric fluid; in short: as §1
[3] = Cytotoxicity against Sprague-Dawley rat Cerebral cortex neuron assessed as cell viability at 0.1 uM incubated for 24 hrs by MTT assay relative to control; assay type: tissue-based; conditions: cerebral cortex neurons, read-out: Activity
In short: (§2)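 Primary fetal rat cortical neurons, matured 8 days, treated 24 h at 37 °C with compound (0.1–100 µM; 0.5% DMSO or water vehicle). MTT 0.7 mg/ml was then added for 30 min at 37 °C, and formazan was extracted with isopropanol/formic acid (95:5) and read at 560 nm. Untreated control was set as 100% viability. Four independent experiments.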

[4] = Cytotoxicity against Sprague-Dawley rat Cerebral cortex neuron assessed as cell viability at 1 uM incubated for 24 hrs by MTT assay relative to control; assay type: tissue-based; conditions: cerebral cortex neurons, read-out: Activity; in short: as §2
[5] = Cytotoxicity against Sprague-Dawley rat Cerebral cortex neuron assessed as cell viability at 10 uM incubated for 24 hrs by MTT assay relative to control; assay type: tissue-based; conditions: cerebral cortex neurons, read-out: Activity; in short: as §2
[6] = Cytotoxicity against Sprague-Dawley rat Cerebral cortex neuron assessed as cell viability at 25 uM incubated for 24 hrs by MTT assay relative to control; assay type: tissue-based; conditions: cerebral cortex neurons, read-out: Activity; in short: as §2
[7] = Cytotoxicity against rat Sprague-Dawley Cerebral cortex neuron assessed as cell viability at 50 uM incubated for 24 hrs by MTT assay relative to control; assay type: tissue-based; conditions: cerebral cortex neurons, read-out: Activity; in short: as §2
[8] = Cytotoxicity against Sprague-Dawley rat Cerebral cortex neuron assessed as cell viability at 100 uM incubated for 24 hrs by MTT assay relative to control; assay type: tissue-based; conditions: cerebral cortex neurons, read-out: Activity; in short: as §2
[9] = Cytotoxicity against Sprague-Dawley rat Cerebral cortex neuron assessed as LDH activity at 0.1 uM incubated for 24 hrs by LDH assay (reference value: […]); assay type: tissue-based
In short: (§3)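 Primary fetal rat cortical neurons, matured 8 days on poly-D-lysine, exposed 24 h at 37 °C to compound (0.1–100 µM; DMSO 0.5% or water vehicle). LDH released into 100 µl culture medium was measured by kit as the rate of NAD+ reduction (absorbance increase at 490 nm). Positive control was mitomycin C. Four independent experiments.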

[10] = Cytotoxicity against Sprague-Dawley rat Cerebral cortex neuron assessed as LDH activity at 1 uM incubated for 24 hrs by LDH assay (reference value: […]); assay type: tissue-based; in short: as §3
[11] = Cytotoxicity against Sprague-Dawley rat Cerebral cortex neuron assessed as LDH activity at 10 uM incubated for 24 hrs by LDH assay; assay type: tissue-based; in short: as §3
[12] = Cytotoxicity against Sprague-Dawley rat Cerebral cortex neuron assessed as LDH activity at 25 uM incubated for 24 hrs by LDH assay (reference value: […]); assay type: tissue-based; in short: as §3
[13] = Cytotoxicity against Sprague-Dawley rat Cerebral cortex neuron assessed as LDH activity at 50 uM incubated for 24 hrs by LDH assay (reference value: […]); assay type: tissue-based; in short: as §3
[14] = Cytotoxicity against Sprague-Dawley rat Cerebral cortex neuron assessed as LDH activity at 100 uM incubated for 24 hrs by LDH assay (reference value: […]); assay type: tissue-based; in short: as §3
[15] = Antioxidant activity in Sprague-Dawley rat Cerebral cortex neuron assessed as total antioxidant capacity by measuring trolox equivalents at 1 uM after 24 hrs; assay type: functional
In short: (§4)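 Primary cerebral cortex neurons from rat fetuses, grown on poly-D-lysine in neurobasal medium with fetal calf serum (5% CO2, 37 °C), tested after 8 days in culture. Compounds in DMSO (0.5%) or sterile water were added and incubated 24 h at 37 °C. Cells were washed in ice-cold PBS and homogenized in 0.9% saline. Intracellular TAC (Trolox equiv.) and TOS (H2O2 equiv.) were read by kit. Ascorbic acid 10 µM (TAC) and H2O2 25 µM (TOS) served as positive controls. Four independent experiments.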

[16] = Antioxidant activity in Sprague-Dawley rat Cerebral cortex neuron assessed as total antioxidant capacity by measuring trolox equivalents at 10 uM after 24 hrs; assay type: functional; in short: as §4
[17] = Antioxidant activity in Sprague-Dawley rat Cerebral cortex neuron assessed as total antioxidant capacity by measuring trolox equivalents at 100 uM after 24 hrs; assay type: functional; in short: as §4
[18] = Antioxidant activity in Sprague-Dawley rat Cerebral cortex neuron assessed as total oxidative stress level by measuring H2O2 equivalents at 1 uM after 24 hrs (reference value: 2.3 +/- 0.3 umol/L); assay type: functional; in short: as §4
[19] = Antioxidant activity in Sprague-Dawley rat Cerebral cortex neuron assessed as total oxidative stress level by measuring H2O2 equivalents at 10 uM after 24 hrs (reference value: 2.3 +/- 0.3 umol/L); assay type: functional; in short: as §4
[20] = Antioxidant activity in Sprague-Dawley rat Cerebral cortex neuron assessed as total oxidative stress level by measuring H2O2 equivalents at 50 uM after 24 hrs (reference value: 2.3 +/- 0.3 umol/L); assay type: functional; in short: as §4
[21] = Antioxidant activity in Sprague-Dawley rat Cerebral cortex neuron assessed as total oxidative stress level by measuring H2O2 equivalents at 100 uM after 24 hrs (reference value: 2.3 +/- 0.3 umol/L); assay type: functional; in short: as §4
[22] = Stability of compound in fasted state stimulated intestinal fluid at pH 1.3 assessed as half life in presence of 40 mg/ml pepsin by HPLC-UV assay; assay type: ADME; conditions: fasted state simulated intestinal fluid with pepsin
In short: (§5)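 HCl buffer with pepsin or phosphate buffer with pancreatin (10 or 40 mg/ml), preincubated at 37 °C. Drug stock (50 µM in ethanol/fasted state intestinal fluid 1:9) added and shaken at 37 °C, 650 rpm. Samples quenched with ice-cold acetonitrile containing 0.5% formic acid, centrifuged at 2 °C, and the supernatant assayed by HPLC-UV. Three experiments.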

[23] = Stability of compound in fasted state stimulated intestinal fluid at pH 7.4 assessed as half life in presence of 10 mg/ml pancreatin by HPLC-UV assay; assay type: ADME; conditions: for half-life: fasted state simulated intestinal fluid with pancreatin; in short: as §5
[24] = Stability of compound in fasted state stimulated intestinal fluid at pH 7.4 assessed as half life in presence of 40 mg/ml pancreatin by HPLC-UV assay; assay type: ADME; conditions: for half-life: fasted state simulated intestinal fluid with pancreatin; in short: as §5
[25] = Stability of compound in rat plasma assessed as half life by HPLC-UV assay; assay type: ADME, cell-free
In short: (§6)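 Citrated human or rat plasma diluted to 80% with 0.02 M phosphate buffer pH 7.4, 37 °C with shaking. Compound added from a 1 mg/ml acetonitrile stock. Aliquots deproteinized with 0.01 M HCl in methanol, centrifuged, and analyzed by HPLC-UV (C8 column, KH2PO4/methanol pH 2.5, 220 nm). Remaining intact compound plotted against time. Three experiments.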

[26] = Stability of compound in fasted state stimulated intestinal fluid at pH 1.3 assessed as rate of compound hydrolysis in presence of 10 mg/ml pepsin by HPLC-UV assay; assay type: ADME; conditions: isolated protein; in short: as §5
[27] = Stability of compound in human plasma assessed as rate of compound hydrolysis by HPLC-UV assay; assay type: ADME, cell-free; in short: as §6

Compound: COc1ccc(CN2CCC(OC(=O)CCCCC3CCSS3)CC2)cc1 (stereo not drawn)
- half-life [1]: 37 h
- half-life [2]: 52 h
- viability at 24 h, 0.1 µM [3]: 99.5%
- viability at 24 h, 1 µM [4]: 98.4%
- viability at 24 h, 10 µM [5]: 97.1%
- viability at 24 h, 25 µM [6]: 96.2%
- viability at 24 h, 50 µM [7]: 95%
- viability at 24 h, 100 µM [8]: 91.2%
- Activity [9]: 0.28 mU/ml
- Activity [10]: 0.29 mU/ml
- Activity [11]: 0.34 mU/ml
- Activity [12]: 0.32 mU/ml
- Activity [13]: 0.34 mU/ml
- Activity [14]: 0.34 mU/ml
- TAC [15]: 11.3 mmol/L
- TAC [16]: 11 mmol/L
- TAC [17]: 10.7 mmol/L
- Activity [18]: 0.4 µmol/L
- Activity [19]: 0.4 µmol/L
- Activity [20]: 0.5 µmol/L
- Activity [21]: 0.5 µmol/L
- half-life [22]: 22.2 h
- half-life [23]: 2.78 h
- half-life [24]: 2.83 h
- half-life [25]: 0.46 h
- Drug degradation [26]: 0.018 h⁻¹
- Drug degradation [27]: 1.14 h⁻¹

Compound: O=C(CCCCC1CCSS1)N1CCN(Cc2ccccc2)CC1 (stereo not drawn)
- half-life [1]: 53.8 h
- half-life [2]: 93 h
- viability at 24 h, 0.1 µM [3]: 99.4%
- viability at 24 h, 1 µM [4]: 98.6%
- viability at 24 h, 10 µM [5]: 97.5%
- viability at 24 h, 25 µM [6]: 96.8%
- viability at 24 h, 50 µM [7]: 96%
- viability at 24 h, 100 µM [8]: 95.4%
- Activity [9]: 0.3 mU/ml
- Activity [10]: 0.32 mU/ml
- Activity [11]: 0.32 mU/ml
- Activity [12]: 0.32 mU/ml
- Activity [13]: 0.34 mU/ml
- Activity [14]: 0.34 mU/ml
- TAC [15]: 11.1 mmol/L
- TAC [16]: 12.6 mmol/L
- TAC [17]: 14.6 mmol/L
- Activity [18]: 0.5 µmol/L
- Activity [19]: 0.4 µmol/L
- Activity [20]: 0.5 µmol/L
- Activity [21]: 0.5 µmol/L
- half-life [22]: 66.2 h
- half-life [23]: 22.2 h
- half-life [24]: 9.58 h
- t1/2 [25]: Unstable
- Drug degradation [26]: 0.01 h⁻¹
- Drug degradation [27]: 0.39 h⁻¹

Compound: O=C(CCCCC1CCSS1)OC1CCN(Cc2ccccc2)CC1 (stereo not drawn)
- half-life [1]: 40.5 h
- half-life [2]: 58.7 h
- viability at 24 h, 0.1 µM [3]: 99.8%
- viability at 24 h, 1 µM [4]: 98.7%
- viability at 24 h, 10 µM [5]: 97.8%
- viability at 24 h, 25 µM [6]: 98.1%
- viability at 24 h, 50 µM [7]: 97.6%
- viability at 24 h, 100 µM [8]: 97.8%
- Activity [9]: 0.3 mU/ml
- Activity [10]: 0.26 mU/ml
- Activity [11]: 0.29 mU/ml
- Activity [12]: 0.32 mU/ml
- Activity [13]: 0.3 mU/ml
- Activity [14]: 0.32 mU/ml
- TAC [15]: 10.9 mmol/L
- TAC [16]: 11.4 mmol/L
- TAC [17]: 12.5 mmol/L
- Activity [18]: 0.5 µmol/L
- Activity [19]: 0.4 µmol/L
- Activity [20]: 0.4 µmol/L
- Activity [21]: 0.5 µmol/L
- half-life [22]: 23.1 h
- half-life [23]: 0.29 h
- half-life [24]: 0.09 h
- t1/2 [25]: Unstable
- Drug degradation [26]: 0.028 h⁻¹
- Drug degradation [27]: 1.61 h⁻¹

Compound: O=C(CCCCC1CCSS1)OC1CCN(Cc2ccc(F)cc2)CC1 (stereo not drawn)
- half-life [1]: 38 h
- half-life [2]: 47 h
- viability at 24 h, 0.1 µM [3]: 97.5%
- viability at 24 h, 1 µM [4]: 98.3%
- viability at 24 h, 10 µM [5]: 96.9%
- viability at 24 h, 25 µM [6]: 97.1%
- viability at 24 h, 50 µM [7]: 95.8%
- viability at 24 h, 100 µM [8]: 95.6%
- Activity [9]: 0.3 mU/ml
- Activity [10]: 0.3 mU/ml
- Activity [11]: 0.29 mU/ml
- Activity [12]: 0.3 mU/ml
- Activity [13]: 0.32 mU/ml
- Activity [14]: 0.32 mU/ml
- TAC [15]: 11.2 mmol/L
- TAC [16]: 11.1 mmol/L
- TAC [17]: 12.4 mmol/L
- Activity [18]: 0.4 µmol/L
- Activity [19]: 0.4 µmol/L
- Activity [20]: 0.5 µmol/L
- Activity [21]: 0.5 µmol/L
- half-life [22]: 0.68 h
- t1/2 ([23]; simulated gi fluid): Unstable
- t1/2 ([24]; simulated gi fluid): Unstable
- half-life [25]: 0.56 h
- Drug degradation [26]: 0.184 h⁻¹
- Drug degradation [27]: 0.856 h⁻¹
